Assay [1] deals with MCF7. In words: Increase of cytosolic cytochrome c level in human MCF7 cells at 4 uM after 24 hrs by Western blot analysis. The assay is classed as functional, cell-based. Put shortly:
(§1)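 MCF-7 cells were grown in DMEM with 10% FCS and penicillin/streptomycin at 37 °C in 5% CO2, then treated for 24 h. Cells were lysed in ice-cold RIPA buffer with protease inhibitors and NaF. Protein was measured by Bradford assay, and 30 µg per lane was run on 12% SDS-PAGE and transferred to PVDF. Antibody steps: primary at 4 °C overnight, HRP secondary 1:2000, chemiluminescent detection.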

Assay [2] has as its system MCF7. In words: Induction of apoptosis in human MCF7 cells assessed as increase of caspase 9 activation at 4 uM after 1 hr by fluorimetry based assay. The assay is classed as functional, cell-based.
For assay [3], the system named is MCF7. The assay can be described thus: Induction of apoptosis in human MCF7 cells assessed as DNA fragmentation at 4 uM after 24 hrs using ethidium bromide staining by agarose gel electrophoresis. The class given is functional, cell-based. Put shortly: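 1.5×10⁶ MCF-7 cells in 60 mm dishes were treated for 24 h and lysed in 10 mM Tris-HCl pH 7.5, 10 mM EDTA, 0.5% Triton X-100. The supernatant was digested with RNase A and proteinase K for 2 h at 37 °C. DNA was isolated by phenol–chloroform extraction and ethanol precipitation, run on 1% agarose with a 100 bp marker, and stained with ethidium bromide under UV.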

For assay [4], the system named is MCF7. The assay can be described thus: Cytotoxicity against human MCF7 cells at 2 uM after 24 hrs by MTT assay relative to control. The class given is functional. Put shortly:
(§2)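 MCF-7 cells were seeded at 10,000 cells/well in DMEM with 10% fetal calf serum. They were exposed to 0.5, 1, 2 and 4 µM for 24 h. MTT reduction to formazan was read at 570 nm, with untreated controls taken as 100% viability. DMSO-treated cells served as an additional control.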
For orientation: Tetrazolium dyes change colour on reduction, which living cells bring about.

Assay [5] relates to MCF7. The assay can be described thus: Cell cycle arrest in human MCF7 cells assessed as accumulation at G2/M phase at 2 uM after 24 hrs using propidium iodide staining by flow cytometry. The assay is classed as functional. Put shortly: (§3)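 MCF-7 cells were grown in DMEM with 10% fetal calf serum, penicillin and streptomycin, at 37 °C in 5% CO2. They were treated for 24 h at 2 and 4 µM, with DMSO-treated cells as controls. Cells were trypsinised, fixed in ice-cold 70% ethanol at 4 °C for 30 min, and RNaseA-treated at 37 °C for 30 min. Phases were read by flow cytometry.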
In general terms: Flow cytometry measures light scatter and fluorescence of single cells or particles in a stream.

Assay [6] deals with MCF7. The assay can be described thus: Induction of p53 expression in human MCF7 cells. The class given is functional, cell-based.
For assay [7], the system named is MCF7. In words: Cell cycle arrest in human MCF7 cells assessed as accumulation at G0 phase at 2 uM after 24 hrs using propidium iodide staining by flow cytometry. The class given is functional. Put shortly: as §3
In assay [8] the test system is MCF7. The assay can be described thus: Cell cycle arrest in human MCF7 cells assessed as accumulation at S phase at 2 uM after 24 hrs using propidium iodide staining by flow cytometry. The class given is functional. Put shortly: as §3
Assay [9] deals with MCF7. The assay can be described thus: Cell cycle arrest in human MCF7 cells assessed as accumulation at G2/M phase at 4 uM after 24 hrs using propidium iodide staining by flow cytometry. The assay is classed as functional. Put shortly:
as §3

Assay [10] deals with MCF7. In words: Induction of apoptosis in human MCF7 cells assessed as increase of caspase 8 activation at 2 uM after 1 hr by […] method. The assay is classed as functional, cell-based. Put shortly:
(§4)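 Colorimetric caspase-8 kit on lysates of treated MCF-7 cells. The IETD-pNA substrate was incubated with cell lysate at 37 °C for 1 h, and absorbance was read at 405 nm. Untreated cells served as the control.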

Assay [11] relates to MCF7. In words: Increase of PARP cleavage in human MCF7 cells at 2 uM after 24 hrs by Western blot analysis. The class given is functional, cell-based. Put shortly:
as §1
In general terms: Immunoblotting shows a protein as a band on a membrane.

For assay [12], the system named is MCF7. The assay can be described thus: Increase of PARP cleavage in human MCF7 cells at 4 uM after 24 hrs by Western blot analysis. The class given is functional, cell-based. Put shortly:
as §1

Assay [13] has as its system Nucleic Acid. In words: Inhibition of Escherichia coli pBR322 DNA cleavage at 16 uM after 16 hrs by RED100-restriction endonuclease digestion assay. The assay is classed as nucleic-acid assay. Put shortly:
(§5)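 pBR322 DNA was preincubated with compound at final 2, 4, 8, 16 and 32 µM for 16 h at 37 °C. BamHI (10 U/µl) in BamHI buffer was then added for 2 h at 37 °C. Products were separated on agarose in 0.5× Tris–acetate EDTA at 80 V for 1 h and stained with ethidium bromide. Cut and uncut DNA served as controls.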

Assay [14] relates to MCF7. The assay can be described thus: Induction of apoptosis in human MCF7 cells assessed as increase of caspase 8 activation at 4 uM after 1 hr by […] method. The assay is classed as functional, cell-based. Put shortly:
as §4

Assay [15] has as its system MCF7. The assay can be described thus: Cell cycle arrest in human MCF7 cells assessed as accumulation at G0 phase after 24 hrs using propidium iodide staining by flow cytometry. The class given is functional, cell-based. Put shortly:
as §3

Assay [16] relates to Nucleic Acid. The assay can be described thus: Inhibition of Escherichia coli pBR322 DNA cleavage after 16 hrs by RED100-restriction endonuclease digestion assay. The assay is classed as nucleic-acid assay. Put shortly: as §5
In assay [17] the test system is MCF7. The assay can be described thus: Cell cycle arrest in human MCF7 cells assessed as accumulation at S phase at 4 uM after 24 hrs using propidium iodide staining by flow cytometry. The assay is classed as functional. Put shortly: as §3
The subject of assay [18] is MCF7. In words: Cell cycle arrest in human MCF7 cells assessed as accumulation at G1 phase at 4 uM after 24 hrs using propidium iodide staining by flow cytometry. The class given is functional. Put shortly:
as §3

Assay [19] has as its system MCF7. The assay can be described thus: Cell cycle arrest in human MCF7 cells assessed as accumulation at G0 phase at 4 uM after 24 hrs using propidium iodide staining by flow cytometry. The assay is classed as functional. Put shortly:
as §3

Assay [20] deals with MCF7. The assay can be described thus: Cytotoxicity against human MCF7 cells at 4 uM after 24 hrs by MTT assay relative to control. The assay is classed as functional, cell-based. Put shortly:
as §2

In assay [21] the test system is MCF7. The assay can be described thus: Cell cycle arrest in human MCF7 cells assessed as accumulation at G1 phase at 2 uM after 24 hrs using propidium iodide staining by flow cytometry. The class given is functional. Put shortly: as §3
The subject of assay [22] is MCF7. The assay can be described thus: Increase of cytosolic cytochrome c level in human MCF7 cells at 2 uM after 24 hrs by Western blot analysis. The assay is classed as functional, cell-based. Put shortly: as §1
Assay [23] relates to MCF7. In words: Cytotoxicity against human MCF7 cells at 1 uM after 24 hrs by MTT assay relative to control. The class given is functional. Put shortly:
as §2

Assay [24] relates to MCF7. In words: Decrease of cyclin D1 level in human MCF7 cells at 2 uM after 24 hrs by Western blot analysis. The assay is classed as functional, cell-based. Put shortly: (§6)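 MCF-7 cells were treated at 2 or 4 µM for 24 h, then lysed in ice-cold RIPA buffer with protease inhibitors and NaF. Protein was quantified by Bradford. Thirty µg per lane was run on 12% SDS-PAGE and transferred to PVDF. Membranes were blocked 2 h, given primary antibody overnight at 4 °C, then HRP secondary (1:2000) for 1 h. Bands were detected by chemiluminescence.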

Assay [25] relates to MCF7. The assay can be described thus: Decrease of cyclin D1 level in human MCF7 cells at 4 uM after 24 hrs by Western blot analysis. The assay is classed as functional, cell-based. Put shortly: as §6
The subject of assay [26] is MCF7. The assay can be described thus: Induction of apoptosis in human MCF7 cells assessed as increase of caspase 9 activation at 2 uM after 1 hr by fluorimetry based assay. The class given is functional, cell-based.
Assay [27] relates to MCF7. The assay can be described thus: Induction of apoptosis in human MCF7 cells assessed as increase of caspase 9 activation at 2 to 4 uM after 1 hr by fluorimetry based assay in presence of caspase 9 inhibitor LEHD-CHO. The assay is classed as functional, cell-based.

Data on three compounds can be found in ChEMBL document CHEMBL1165860, “Synthesis and potential cytotoxic activity of new phenanthrylphenol-pyrrolobenzodiazepines” (2010).

Active and inactive are the calls of the source. The calls are words filed in the database; no cut-off is given here.

The inhibition is the percentage by which the read-out fell short of the control. On to `COc1cc2c(cc1OCCCCOc1ccc(-c3cc4ccccc4c4ccccc34)cc1)N=C[C@@H]1CCCN1C2=O`, for which the result in the assay with MCF7 [1], in the assay with MCF7 [2], in the assay on MCF7 [3], in the assay with MCF7 [6], in the assay on MCF7 [10] and with MCF7 [11] was Active. Moreover, the outcome in the assay on MCF7 [12], with MCF7 [14], with MCF7 [20] and in the assay with MCF7 [22] was Active. For the same compound, the Activity entry was “<=50%” in the assay on MCF7 [4]; 4.25% in the assay on MCF7 [5]; 15.08% in the assay with MCF7 [7]; 12.45% with MCF7 [8]; 2.94% in the assay with MCF7 [9]; “Dose-dependent effect” in the assay on MCF7 [15]. The Activity with MCF7 [17] was 5.5%; in the assay with MCF7 [18], 70.3%; in the assay on MCF7 [19], 20.86%; in the assay with MCF7 [21] it was 66.31%. Besides, the inhibition is 100% in the assay on Nucleic Acid [13] and “Dose-dependent effect” with Nucleic Acid [16].

Take `COc1cc2c(cc1O)N=C[C@@H]1CCCN1C2=O`: the result in the assay with MCF7 [1], with MCF7 [11], in the assay on MCF7 [12], with MCF7 [14] and in the assay on MCF7 [22] was Active. The Activity in the assay with MCF7 [5] came out at 13.1%; with MCF7 [7], 3.19%; in the assay on MCF7 [8], 20.26%; with MCF7 [9], 3.5%; with MCF7 [17] it was 14.16%; in the assay on MCF7 [18], 75.28%. Besides, the figures for the Activity with MCF7 [19] and in the assay on MCF7 [21] were 8.07% and 65.98%, respectively.

Take `COc1cc2c(cc1OCCCCCOc1ccc(-c3cc4ccccc4c4ccccc34)cc1)N=C[C@@H]1CCCN1C2=O`: the outcome in the assay with MCF7 [1], in the assay on MCF7 [2], in the assay on MCF7 [3], in the assay with MCF7 [6], in the assay on MCF7 [10] and with MCF7 [24] was Active. Further, the outcome in the assay on MCF7 [11], in the assay with MCF7 [12], in the assay on MCF7 [14], in the assay with MCF7 [25], in the assay on MCF7 [26] and in the assay with MCF7 [20] was Active. Also, the result in the assay on MCF7 [22] was Active. Moreover, the Activity is 2.61% with MCF7 [5]; 13.08% in the assay on MCF7 [7]; 7.76% in the assay with MCF7 [8]; “<=50%” in the assay on MCF7 [23]; 2.46% with MCF7 [9]; “Dose-dependent effect” with MCF7 [15]. Also, the Activity in the assay on MCF7 [17] is on record as 4.86%; in the assay on MCF7 [18] it was 69.07%; in the assay with MCF7 [19], 22.71%; in the assay on MCF7 [21], 75.84%. The inhibition was 100% in the assay on Nucleic Acid [13] and “Dose-dependent effect” in the assay on Nucleic Acid [16]. Further, in the assay with MCF7 [27], the result was inactive.
